From paper PMC9218157 (Heliyon, 2022)
Marks after values point to notes of the source that are not given here.

How the values were obtained:
[1] = ABTS cation radical scavenging activity; conditions: mean ± SE; concentration showing 50% of antioxidant activity
In short: (§1)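 Procedure taken from a cited method; the paper gives no reagent levels, times or read-out wavelength. Test compounds were a pyridine Schiff base ligand and its Cu(II) and Zn(II) complexes, with butylated hydroxyanisole (BHA) as positive control.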

[2] = target: T1, type-VI B porcine pancreatic α-amylase (Sus scrofa, UniProt P00690); assay: Inhibition of α-amylase; type: biochemical
T1 sequence (P00690 16-511): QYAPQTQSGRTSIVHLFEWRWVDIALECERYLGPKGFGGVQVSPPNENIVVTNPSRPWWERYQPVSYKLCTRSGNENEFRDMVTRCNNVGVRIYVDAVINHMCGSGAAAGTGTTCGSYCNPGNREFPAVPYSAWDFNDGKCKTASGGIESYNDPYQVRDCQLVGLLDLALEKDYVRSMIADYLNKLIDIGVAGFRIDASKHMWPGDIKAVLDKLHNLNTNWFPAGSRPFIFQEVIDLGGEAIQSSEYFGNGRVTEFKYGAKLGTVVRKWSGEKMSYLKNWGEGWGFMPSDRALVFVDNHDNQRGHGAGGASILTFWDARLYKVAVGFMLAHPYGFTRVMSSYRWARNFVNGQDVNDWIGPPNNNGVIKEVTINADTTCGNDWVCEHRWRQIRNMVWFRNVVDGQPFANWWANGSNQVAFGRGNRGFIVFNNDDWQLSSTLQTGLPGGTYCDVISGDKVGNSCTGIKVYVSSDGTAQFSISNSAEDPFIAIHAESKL

[3] = Superoxide anion radical scavenging activity; conditions: mean ± SE; concentration showing 50% of antioxidant activity
In short: as §1

[4] = DPPH free radical scavenging activity; conditions: mean ± SE; concentration showing 50% of antioxidant activity
In short: as §1

SMILES: COc1cc(C=Nc2ccc([N+](=O)[O-])cn2)ccc1O [HL, 2-methoxy-4-(((5-nitropyridin-2-yl)imino)methyl)phenol]
- EC50 Radical scavenging activities ABTS [1]: 4.65 ± 0.61^d mg/mL
- IC50 [2]: 11.3 mM
- EC50 Radical scavenging activities Superoxide [3]: 5.25 ± 2.35^d mg/mL
- EC50 Radical scavenging activities DPPH [4]: 3.10 ± 0.47^d mg/mL
